Measured values reported in ChEMBL document CHEMBL1649343, “Pulicatins A-E, neuroactive thiazoline metabolites from cone snail-associated bacteria” (J Nat Prod, 2010).
Values belong to the compound of their own block, whether it stands above or below them. Calls of active or inactive are those of the source. The calls are words filed in the database; no cut-off is given here.

What was measured:
[1] = molecular target: 5-hydroxytryptamine receptor 4 (Homo sapiens) (UniProt Q13639); test: Binding affinity to human 5HT4 receptor at 10 uM by radioligand displacement assay
5-hydroxytryptamine receptor 4 (Homo sapiens), sequence (Q13639 whole entry): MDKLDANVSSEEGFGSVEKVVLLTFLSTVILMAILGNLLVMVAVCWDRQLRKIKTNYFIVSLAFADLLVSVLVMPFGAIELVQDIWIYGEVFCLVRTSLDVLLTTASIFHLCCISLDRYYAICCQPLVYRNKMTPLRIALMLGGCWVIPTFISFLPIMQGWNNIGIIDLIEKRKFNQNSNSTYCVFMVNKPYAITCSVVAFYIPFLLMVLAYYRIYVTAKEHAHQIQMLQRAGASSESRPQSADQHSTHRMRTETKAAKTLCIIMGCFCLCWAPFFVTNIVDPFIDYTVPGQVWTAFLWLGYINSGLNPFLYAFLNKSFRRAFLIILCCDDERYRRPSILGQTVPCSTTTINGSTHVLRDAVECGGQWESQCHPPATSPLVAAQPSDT
Method in brief: (§1)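 Primary screen run by the PDSP/NIMH across a 46-target panel. Each compound was tested at a final concentration of 10 µM by radioligand displacement, and initial hits were obtained from this screen.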

[2] = species on record: Homo sapiens; test: Selectivity ratio of Ki for human 5HT3 receptor to Ki for human 5HT2B receptor
[3] = molecular target: 5-hydroxytryptamine receptor 6 (Homo sapiens) (UniProt P50406); test: Binding affinity to human 5HT6 receptor at 10 uM by radioligand displacement assay; method in brief: as §1
5-hydroxytryptamine receptor 6 (Homo sapiens), sequence (P50406 whole entry): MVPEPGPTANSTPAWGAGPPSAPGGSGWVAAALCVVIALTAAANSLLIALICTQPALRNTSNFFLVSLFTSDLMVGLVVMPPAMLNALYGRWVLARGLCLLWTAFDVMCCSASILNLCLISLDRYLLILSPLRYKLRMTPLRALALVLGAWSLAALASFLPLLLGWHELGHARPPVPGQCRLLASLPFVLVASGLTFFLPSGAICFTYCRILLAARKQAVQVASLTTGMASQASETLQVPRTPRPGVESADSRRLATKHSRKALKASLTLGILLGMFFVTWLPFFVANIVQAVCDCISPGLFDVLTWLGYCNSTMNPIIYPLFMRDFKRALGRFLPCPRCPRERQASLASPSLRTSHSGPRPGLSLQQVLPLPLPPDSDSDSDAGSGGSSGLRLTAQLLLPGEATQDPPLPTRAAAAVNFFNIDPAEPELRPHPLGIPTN

[4] = species on record: Homo sapiens; test: Selectivity ratio of Ki for human 5HT1B receptor to Ki for human 5HT2B receptor
[5] = species on record: Homo sapiens; test: Selectivity ratio of Ki for human 5HT1E receptor to Ki for human 5HT2B receptor
[6] = molecular target: 5-hydroxytryptamine receptor 2B (Mus musculus) (UniProt Q02152); test: Increase of 5HT2B receptor-mediated KCL-induced intracellular calcium influx in mouse DRG neurons at 20 ug/ml; format: functional, cell-based
5-hydroxytryptamine receptor 2B (Mus musculus), sequence (Q02152 whole entry): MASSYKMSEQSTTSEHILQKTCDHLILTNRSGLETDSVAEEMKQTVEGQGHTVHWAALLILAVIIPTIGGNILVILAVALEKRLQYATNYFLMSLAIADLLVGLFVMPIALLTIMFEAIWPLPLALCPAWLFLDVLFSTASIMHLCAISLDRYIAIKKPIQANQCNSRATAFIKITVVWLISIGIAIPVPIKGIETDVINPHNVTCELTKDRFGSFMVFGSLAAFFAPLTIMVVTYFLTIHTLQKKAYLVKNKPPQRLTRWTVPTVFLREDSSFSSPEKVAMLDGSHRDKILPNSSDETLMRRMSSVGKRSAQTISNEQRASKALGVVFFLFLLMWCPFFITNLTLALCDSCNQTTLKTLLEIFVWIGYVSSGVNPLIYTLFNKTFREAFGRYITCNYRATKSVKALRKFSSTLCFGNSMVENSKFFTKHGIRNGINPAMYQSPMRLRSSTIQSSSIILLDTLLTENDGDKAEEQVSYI
Method in brief: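 Dorsal root ganglia cells from the cervical and lumbar regions of mice were loaded with Fura-2 AM and imaged individually by fluorescence microscopy at 20 to 25 °C. After baseline, cells were given 25 mM KCl and washed. After return to baseline, compound was applied at 20 µg/mL, then replaced with 25 mM KCl while intracellular Ca2+ was monitored.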

[7] = species on record: Homo sapiens; test: Selectivity ratio of Ki for human 5HT6 receptor to Ki for human 5HT2B receptor
[8] = molecular target: 5-hydroxytryptamine receptor 1D (Homo sapiens) (UniProt P28221); test: Binding affinity to human 5HT1D receptor at 10 uM by radioligand displacement assay; method in brief: as §1
5-hydroxytryptamine receptor 1D (Homo sapiens), sequence (P28221 whole entry): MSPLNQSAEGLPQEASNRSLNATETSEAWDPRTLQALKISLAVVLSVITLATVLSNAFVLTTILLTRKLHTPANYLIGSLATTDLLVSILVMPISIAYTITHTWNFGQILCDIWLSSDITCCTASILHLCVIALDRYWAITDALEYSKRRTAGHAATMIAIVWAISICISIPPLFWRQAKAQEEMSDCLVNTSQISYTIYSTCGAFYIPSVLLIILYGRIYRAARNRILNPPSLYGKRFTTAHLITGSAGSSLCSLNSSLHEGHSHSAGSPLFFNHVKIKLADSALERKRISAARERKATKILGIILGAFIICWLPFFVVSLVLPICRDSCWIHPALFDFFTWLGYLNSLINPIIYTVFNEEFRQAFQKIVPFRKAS

[9] = species on record: Homo sapiens; test: Selectivity ratio of Ki for human 5HT2C receptor to Ki for human 5HT2B receptor
[10] = species on record: Homo sapiens; test: Selectivity ratio of Ki for human 5HT4 receptor to Ki for human 5HT2B receptor
[11] = species on record: Homo sapiens; test: Selectivity ratio of Ki for human 5HT7 receptor to Ki for human 5HT2B receptor
[12] = molecular target: T1, 5-hydroxytryptamine receptor 3A (Homo sapiens) (UniProt P46098); test: Binding affinity to human 5HT3 receptor at 10 uM by radioligand displacement assay; method in brief: as §1
T1 sequence (whole entry): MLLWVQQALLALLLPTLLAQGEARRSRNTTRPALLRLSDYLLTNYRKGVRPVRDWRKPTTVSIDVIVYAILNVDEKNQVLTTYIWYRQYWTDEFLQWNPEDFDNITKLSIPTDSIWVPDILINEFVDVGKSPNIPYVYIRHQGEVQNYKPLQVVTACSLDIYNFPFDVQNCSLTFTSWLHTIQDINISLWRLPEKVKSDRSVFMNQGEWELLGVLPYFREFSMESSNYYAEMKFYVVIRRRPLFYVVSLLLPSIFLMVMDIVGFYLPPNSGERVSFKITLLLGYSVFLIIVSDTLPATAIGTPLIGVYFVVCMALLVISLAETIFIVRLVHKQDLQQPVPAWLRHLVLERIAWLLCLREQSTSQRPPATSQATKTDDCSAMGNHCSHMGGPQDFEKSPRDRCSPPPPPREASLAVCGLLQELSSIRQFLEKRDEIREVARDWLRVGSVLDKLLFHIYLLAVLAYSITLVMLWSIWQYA

[13] = molecular target: 5-hydroxytryptamine receptor 2A (Homo sapiens) (UniProt P28223); test: Binding affinity to human 5HT2A receptor at 10 uM by radioligand displacement assay; method in brief: as §1
5-hydroxytryptamine receptor 2A (Homo sapiens), sequence (P28223 whole entry): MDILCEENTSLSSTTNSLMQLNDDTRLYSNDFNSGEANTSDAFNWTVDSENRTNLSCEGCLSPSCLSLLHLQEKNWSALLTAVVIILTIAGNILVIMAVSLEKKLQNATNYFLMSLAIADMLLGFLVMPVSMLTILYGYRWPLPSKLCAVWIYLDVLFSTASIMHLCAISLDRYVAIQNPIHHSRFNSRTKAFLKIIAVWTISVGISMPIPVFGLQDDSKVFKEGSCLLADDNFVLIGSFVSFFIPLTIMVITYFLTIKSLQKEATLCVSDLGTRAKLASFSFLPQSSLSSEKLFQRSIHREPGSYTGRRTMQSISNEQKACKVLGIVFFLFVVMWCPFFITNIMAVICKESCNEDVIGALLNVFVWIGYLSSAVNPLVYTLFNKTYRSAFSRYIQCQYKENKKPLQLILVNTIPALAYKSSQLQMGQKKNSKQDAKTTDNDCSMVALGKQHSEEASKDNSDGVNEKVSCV

[14] = molecular target: 5-hydroxytryptamine receptor 7 (Homo sapiens) (UniProt P34969); test: Binding affinity to human 5HT7 receptor at 10 uM by radioligand displacement assay; method in brief: as §1
5-hydroxytryptamine receptor 7 (Homo sapiens), sequence (P34969 whole entry): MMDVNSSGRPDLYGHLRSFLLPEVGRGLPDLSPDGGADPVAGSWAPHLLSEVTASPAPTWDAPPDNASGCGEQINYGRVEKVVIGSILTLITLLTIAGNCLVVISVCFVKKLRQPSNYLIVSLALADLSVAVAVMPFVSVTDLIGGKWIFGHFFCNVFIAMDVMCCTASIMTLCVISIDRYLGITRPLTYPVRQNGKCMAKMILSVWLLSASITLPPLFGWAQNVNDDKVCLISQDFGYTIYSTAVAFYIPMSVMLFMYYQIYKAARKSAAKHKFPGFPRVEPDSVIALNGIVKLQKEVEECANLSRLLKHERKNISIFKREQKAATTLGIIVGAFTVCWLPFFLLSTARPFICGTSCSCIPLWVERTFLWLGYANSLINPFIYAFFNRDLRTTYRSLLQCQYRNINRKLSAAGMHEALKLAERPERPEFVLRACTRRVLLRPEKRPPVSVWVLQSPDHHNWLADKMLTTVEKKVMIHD

[15] = molecular target: 5-hydroxytryptamine receptor 1B (Homo sapiens) (UniProt P28222); test: Binding affinity to human 5HT1B receptor at 10 uM by radioligand displacement assay; method in brief: as §1
5-hydroxytryptamine receptor 1B (Homo sapiens), sequence (P28222 whole entry): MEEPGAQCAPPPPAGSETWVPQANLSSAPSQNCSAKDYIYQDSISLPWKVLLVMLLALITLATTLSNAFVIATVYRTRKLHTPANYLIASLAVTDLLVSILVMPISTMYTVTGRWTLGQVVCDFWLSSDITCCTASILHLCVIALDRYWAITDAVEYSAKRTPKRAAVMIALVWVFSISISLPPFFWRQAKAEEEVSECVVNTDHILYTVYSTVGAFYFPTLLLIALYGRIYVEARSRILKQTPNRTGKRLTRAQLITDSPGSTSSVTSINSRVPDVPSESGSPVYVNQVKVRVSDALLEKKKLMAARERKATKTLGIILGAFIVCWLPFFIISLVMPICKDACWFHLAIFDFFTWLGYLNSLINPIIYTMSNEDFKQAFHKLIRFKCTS

[16] = species on record: Homo sapiens; test: Selectivity ratio of Ki for human 5HT2A receptor to Ki for human 5HT2B receptor
[17] = species on record: Homo sapiens; test: Selectivity ratio of Ki for human 5HT1D receptor to Ki for human 5HT2B receptor
[18] = species on record: Homo sapiens; test: Selectivity ratio of Ki for human 5HT1A receptor to Ki for human 5HT2B receptor
[19] = molecular target: T2, 5-hydroxytryptamine receptor 1A (Homo sapiens) (UniProt P08908); test: Binding affinity to human 5HT1A receptor at 10 uM by radioligand displacement assay; method in brief: as §1
T2 sequence (whole entry): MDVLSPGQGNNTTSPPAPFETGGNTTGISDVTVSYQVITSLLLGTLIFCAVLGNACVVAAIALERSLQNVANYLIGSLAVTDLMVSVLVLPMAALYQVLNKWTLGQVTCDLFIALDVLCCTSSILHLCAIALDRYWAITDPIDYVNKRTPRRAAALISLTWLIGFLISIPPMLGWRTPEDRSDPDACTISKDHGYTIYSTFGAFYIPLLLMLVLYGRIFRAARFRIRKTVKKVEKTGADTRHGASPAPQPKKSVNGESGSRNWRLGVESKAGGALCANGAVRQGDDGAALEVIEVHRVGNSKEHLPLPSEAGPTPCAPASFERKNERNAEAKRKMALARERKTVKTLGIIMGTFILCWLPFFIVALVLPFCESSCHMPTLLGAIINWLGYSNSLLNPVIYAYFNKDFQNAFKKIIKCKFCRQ

[20] = molecular target: 5-hydroxytryptamine receptor 1E (Homo sapiens) (UniProt P28566); test: Binding affinity to human 5HT1E receptor at 10 uM by radioligand displacement assay; method in brief: as §1
5-hydroxytryptamine receptor 1E (Homo sapiens), sequence (P28566 whole entry): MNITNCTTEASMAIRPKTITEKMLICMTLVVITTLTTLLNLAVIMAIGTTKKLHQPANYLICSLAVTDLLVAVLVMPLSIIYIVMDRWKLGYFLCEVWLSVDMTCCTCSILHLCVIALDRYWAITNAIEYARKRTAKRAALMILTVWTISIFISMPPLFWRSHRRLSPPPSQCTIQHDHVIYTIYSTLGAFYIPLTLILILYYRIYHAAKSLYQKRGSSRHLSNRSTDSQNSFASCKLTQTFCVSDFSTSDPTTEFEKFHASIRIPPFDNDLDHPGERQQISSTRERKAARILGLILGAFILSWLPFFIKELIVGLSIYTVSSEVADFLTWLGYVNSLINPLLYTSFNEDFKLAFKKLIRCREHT

[21] = molecular target: 5-hydroxytryptamine receptor 5A (Homo sapiens) (UniProt P47898); test: Binding affinity to human 5HT5A receptor at 10 uM by radioligand displacement assay; method in brief: as §1
5-hydroxytryptamine receptor 5A (Homo sapiens), sequence (P47898 whole entry): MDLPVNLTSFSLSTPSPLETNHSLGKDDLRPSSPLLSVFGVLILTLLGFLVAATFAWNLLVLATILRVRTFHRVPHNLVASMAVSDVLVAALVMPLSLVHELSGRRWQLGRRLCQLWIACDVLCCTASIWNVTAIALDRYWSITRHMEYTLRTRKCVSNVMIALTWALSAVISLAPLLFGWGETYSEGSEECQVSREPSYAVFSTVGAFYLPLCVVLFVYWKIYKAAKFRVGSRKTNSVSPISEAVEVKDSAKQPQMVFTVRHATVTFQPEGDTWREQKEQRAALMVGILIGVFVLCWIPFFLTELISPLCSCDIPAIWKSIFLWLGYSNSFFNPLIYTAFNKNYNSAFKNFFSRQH

[22] = molecular target: T3, 5-hydroxytryptamine receptor 2C (Homo sapiens) (UniProt P28335); test: Binding affinity to human 5HT2C receptor at 10 uM by radioligand displacement assay; method in brief: as §1
T3 sequence (whole entry): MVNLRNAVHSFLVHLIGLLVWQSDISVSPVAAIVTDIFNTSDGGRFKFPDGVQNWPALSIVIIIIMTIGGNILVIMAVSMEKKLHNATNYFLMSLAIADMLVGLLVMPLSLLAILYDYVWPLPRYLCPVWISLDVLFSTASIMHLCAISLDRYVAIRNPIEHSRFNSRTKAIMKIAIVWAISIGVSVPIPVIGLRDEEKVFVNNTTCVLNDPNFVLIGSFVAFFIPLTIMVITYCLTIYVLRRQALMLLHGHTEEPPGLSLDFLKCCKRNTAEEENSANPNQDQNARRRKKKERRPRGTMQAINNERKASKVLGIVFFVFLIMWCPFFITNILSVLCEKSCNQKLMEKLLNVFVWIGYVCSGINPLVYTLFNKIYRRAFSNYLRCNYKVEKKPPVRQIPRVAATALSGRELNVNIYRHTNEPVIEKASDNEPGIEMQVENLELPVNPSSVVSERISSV

[23] = species on record: Homo sapiens; test: Selectivity ratio of Ki for human 5HT5A receptor to Ki for human 5HT2B receptor
[24] = molecular target: Histamine H1 receptor (Homo sapiens) (UniProt P35367); test: Binding affinity to human histamine H1 receptor by radioligand displacement assay
Histamine H1 receptor (Homo sapiens), sequence (P35367 whole entry): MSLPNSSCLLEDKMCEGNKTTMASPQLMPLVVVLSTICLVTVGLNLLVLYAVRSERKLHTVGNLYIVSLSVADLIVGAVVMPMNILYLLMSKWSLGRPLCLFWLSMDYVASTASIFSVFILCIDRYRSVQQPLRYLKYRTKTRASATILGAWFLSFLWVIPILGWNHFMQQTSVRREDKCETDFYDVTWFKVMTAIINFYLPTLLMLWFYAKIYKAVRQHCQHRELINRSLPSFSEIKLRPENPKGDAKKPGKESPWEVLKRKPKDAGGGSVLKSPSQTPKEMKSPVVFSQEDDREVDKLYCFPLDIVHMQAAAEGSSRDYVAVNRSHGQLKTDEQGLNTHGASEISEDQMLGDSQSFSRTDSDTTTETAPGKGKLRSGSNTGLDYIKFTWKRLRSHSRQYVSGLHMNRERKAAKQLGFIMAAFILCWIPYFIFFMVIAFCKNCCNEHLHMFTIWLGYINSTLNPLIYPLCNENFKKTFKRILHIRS

[25] = molecular target: Kappa-type opioid receptor (Homo sapiens) (UniProt P41145); test: Binding affinity to human kappa opioid receptor by radioligand displacement assay
Kappa-type opioid receptor (Homo sapiens), sequence (P41145 whole entry): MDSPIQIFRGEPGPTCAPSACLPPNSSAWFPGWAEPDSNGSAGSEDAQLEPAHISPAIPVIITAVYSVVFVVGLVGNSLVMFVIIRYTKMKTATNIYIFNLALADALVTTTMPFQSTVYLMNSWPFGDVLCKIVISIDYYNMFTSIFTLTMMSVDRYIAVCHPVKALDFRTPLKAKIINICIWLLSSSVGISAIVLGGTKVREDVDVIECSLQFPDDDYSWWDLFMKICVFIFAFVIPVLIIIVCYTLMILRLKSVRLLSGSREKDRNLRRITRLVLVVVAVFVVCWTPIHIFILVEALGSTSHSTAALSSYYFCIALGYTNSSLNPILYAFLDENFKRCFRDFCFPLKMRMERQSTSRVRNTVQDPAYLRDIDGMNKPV

- Activity [1]: inactive
- Ratio Ki [2]: 20
- Activity [3]: inactive
- Ratio Ki [4]: 20
- Ratio Ki [5]: 20
- Activity [6]: inactive
- Ratio Ki [7]: 20
- Activity [8]: inactive
- Ratio Ki [9]: 20
- Ratio Ki [10]: 20
- Ratio Ki [11]: 20
- Activity [12]: inactive
- Activity [13]: inactive
- Activity [14]: inactive
- Activity [15]: inactive
- Ratio Ki [16]: 20
- Ratio Ki [17]: 20
- Ratio Ki [18]: 20
- Activity [19]: inactive
- Activity [20]: inactive
- Activity [21]: inactive
- Activity [22]: inactive
- Ratio Ki [23]: 20
SMILES: C[C@@H]1SC(c2ccccc2O)=N[C@@H]1CO

- Activity [6]: Active
- Activity [24]: 678 nM
- Activity [25]: 3.71 µM
SMILES: NC(=O)C1CSC(c2ccccc2O)=N1 (stereo not drawn)

- Activity [6]: Active
SMILES: OC[C@@H]1CSC(c2ccccc2O)=N1

- Activity [24]: 517 nM
SMILES: NC(=O)c1csc(-c2ccccc2O)n1
